Results on seven compounds are retold here after ChEMBL document CHEMBL3826891, “Cupriphilic compounds to aid in proteasome inhibition” (Bioorg Med Chem Lett, 2016).

Calls of active or inactive are those of the source. The rule behind the calls is not given here.

Test [1] concerns the target T1, Proteasome Macropain subunit MB1 (Homo sapiens) (UniProt P28074).
T1 sequence (whole entry): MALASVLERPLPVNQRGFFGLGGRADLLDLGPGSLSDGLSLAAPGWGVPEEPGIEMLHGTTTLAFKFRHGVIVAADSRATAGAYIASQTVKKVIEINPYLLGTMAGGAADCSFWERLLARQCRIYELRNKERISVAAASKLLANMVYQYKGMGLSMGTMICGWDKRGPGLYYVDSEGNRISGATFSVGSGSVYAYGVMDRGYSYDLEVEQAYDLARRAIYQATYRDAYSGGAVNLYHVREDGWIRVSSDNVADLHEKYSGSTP
In words: Inhibition of chymotrypsin like activity of 20S proteasome (unknown origin) using suc-leu-leu-val-tyr-AMC as substrate at 10 uM after 40 mins in presence of 1 uM copper by fluorescence assay. An outline of the steps: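 Compound in DMSO, final DMSO below 2%, at 10 µM. Premixed with 1 µM copper chloride in 50 mM Tris pH 7.6 for 40 min with gentle shaking to allow chelation. 20S proteasome and suc-Leu-Leu-Val-Tyr-AMC were then added and incubated 2 h at 37 °C. Substrate cleavage rate was read as fluorescence at 340 nm excitation and 460 nm emission.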

Test [2] addresses T1, Proteasome Macropain subunit MB1 (Homo sapiens). In words: Inhibition of chymotrypsin like activity of 20S proteasome (unknown origin) using suc-leu-leu-val-tyr-AMC as substrate at 10 uM after 40 mins in presence of iron by fluorescence assay. An outline of the steps:
(§1)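 To test metal selectivity, the chloride of nickel, calcium, iron or zinc replaced copper and was premixed with compound for 40 min with shaking in 50 mM Tris pH 7.6. 20S proteasome and suc-LLVY-AMC were then added and incubated 2 h at 37 °C. Cleavage was read by fluorescence at 340 nm excitation and 460 nm emission.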

Test [3] shares this target. In words: Inhibition of chymotrypsin like activity of 20S proteasome (unknown origin) using suc-leu-leu-val-tyr-AMC as substrate at 10 uM after 40 mins in presence of nickel by fluorescence assay. An outline of the steps:
as §1

Test [4] has the same target. In words: Inhibition of chymotrypsin like activity of 20S proteasome (unknown origin) using suc-leu-leu-val-tyr-AMC as substrate at 10 uM after 40 mins in presence of calcium by fluorescence assay. An outline of the steps: as §1
Test [5] shares this target. In words: Inhibition of chymotrypsin like activity of 20S proteasome (unknown origin) using suc-leu-leu-val-tyr-AMC as substrate at 10 uM after 40 mins in presence of copper by fluorescence assay.
Test [6] concerns the target T2, Proteasome Macropain subunit MB1 (Homo sapiens, UniProt P28074).
T2 sequence (P28074 whole entry): T1 sequence (whole entry)
In words: Inhibition of chymotrypsin like activity of 20S proteasome (unknown origin) using suc-leu-leu-val-tyr-AMC as substrate after 40 mins in presence of 100 nM copper by fluorescence assay. An outline of the steps: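 Dose-response format in which compound concentration was varied with copper chloride fixed at 100 nM. Compound and copper were pre-equilibrated 40 min with gentle shaking in 50 mM Tris pH 7.6, final DMSO below 2%. 20S proteasome and suc-LLVY-AMC were added and run 2 h at 37 °C. AMC fluorescence was read at 340/460 nm, and IC50 was taken from the curve.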

In the case of `O=C1c2c(O)cc(O)cc2OCC1c1ccc(O)cc1` (stereo unspecified), the inhibition in test [1] is more than 80%. Besides, the inhibition entry in test [2], in test [3], in test [4] and in test [5] was “Active” throughout.
Regarding `NC(=O)SCC(=O)Nc1ccccc1C(=O)O`, in test [1], the inhibition is more than 80%. In addition, the inhibition result in test [2], in test [3], in test [4] and in test [5] was “Active” each time.
In the case of `O=c1oc2c(cc1O)oc(=O)c1cc(O)c(O)c(O)c12`, in test [1], the inhibition was more than 80%. The inhibition entry in test [2], in test [3], in test [4] and in test [5] was “Active” throughout.
On to `CCN(CC)C(=S)SSC(=S)N(CC)CC`, for which the inhibition in test [1] was 92%. Besides, the inhibition entry in test [2], in test [3], in test [4] and in test [5] was “Active” each time.
`O=C1COc2c1ccc(O)c2O`: in test [1], the inhibition was more than 80%. Further, the IC50 in test [6] amounted to 3 µM. In addition, the inhibition result in test [2], in test [3], in test [4] and in test [5] was “Active” in each case.
In the case of `O=C(O)c1ccc(O)c(O)c1`, the inhibition in test [1] was more than 80%. Moreover, the inhibition entry in test [2], in test [3], in test [4] and in test [5] was “Active” each time.
In the case of `OCc1cc(O)c(CO)nn1`, the inhibition in test [1] is more than 80%. Further, the inhibition entry in test [2], in test [3], in test [4] and in test [5] was “Active” each time.

What is called inhibition is the percentage by which the read-out fell short of the control. Usually IC50 stands for the point on the concentration scale where inhibition reaches its midpoint.
